Our source for the ILS and Survivors values is ChEMBL document CHEMBL1122917, “Vinblastin-23-oyl amino acid derivatives: chemistry, physicochemical data, toxicity, and antitumor activities against P388 and L1210 leukemias” (J Med Chem, 1985).

Type in all cases: functional
Assay [1] has as its system Mus musculus. The experiment in a line: Percent increase in life span at dose 10 mg/kg/day in 10 mice implanted with P388 leukemia cell line. In short, it runs like this:
(§1)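 Female DBA2 mice inoculated iv on day 0 with 10^4 P388 cells; single iv treatment on day 1 with drug as sulfate salt in physiological saline. Survival followed; %ILS from all deaths and survivors as (T/C × 100) − 100, maximal MST 30 days; survivors counted on days 30 and 60. Most experiments confirmed three times.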

In assay [2] the test system is Mus musculus. The experiment in a line: Number of survivors on 60th day at dose 12.5 mg/kg/day in 10 mice implanted with P388 leukemia cell line.
The test system of assay [3] is Mus musculus. The assay is described as follows: Number of survivors on 60th day at dose 15 mg/kg/day in 10 mice implanted with P388 leukemia cell line.
The test system of assay [4] is Mus musculus. The experiment in a line: Number of survivors on 60th day at dose 25 mg/kg/day in 10 mice implanted with P388 leukemia cell line.
For assay [5], the system named is Mus musculus. The experiment in a line: Percent increase in life span at dose 12.5 mg/kg/day in 10 mice implanted with P388 leukemia cell line. Summed up:
as §1

The subject of assay [6] is Mus musculus. The assay is described as follows: Percent increase in life span at dose 15 mg/kg/day in 10 mice implanted with P388 leukemia cell line. In short, it runs like this: as §1
Assay [7] concerns Mus musculus. The assay is described as follows: Percent increase in life span at dose 25 mg/kg/day in 10 mice implanted with P388 leukemia cell line.
For assay [8], the system named is Mus musculus. The assay is described as follows: Percent increase in life span at dose 5 mg/kg/day in 10 mice implanted with P388 leukemia cell line. Summed up:
as §1

Assay [9] has as its system Mus musculus. The experiment in a line: Percent increase in life span of DBA2 mice after inoculation with L1210 leukemia intravenously at a dose of 12.5 mg/kg per day. The note with it: route intravenous. In short, it runs like this: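 Female DBA2 mice inoculated iv on day 0 with 10^4 L1210 cells; drugs given iv as sulfate salts in physiological saline, mostly once on day 1. %ILS from all deaths and survivors as (T/C × 100) − 100; survivors scored on days 30 and 60.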

The subject of assay [10] is Mus musculus. The assay is described as follows: Number of survivors on 60th day at dose 5 mg/kg/day in 10 mice implanted with P388 leukemia cell line.
Assay [11] deals with Mus musculus. The assay is described as follows: Number of survivors on 30th day at dose 25 mg/kg/day in 10 mice implanted with P388 leukemia cell line.
The test system of assay [12] is Mus musculus. The assay is described as follows: Number of survivors of DBA2 mice on 60th day after inoculation with L1210 leukemia cell line intravenously at a dose of 12.5 mg/kg/day; 0/10. To be noted: route intravenous.
The test system of assay [13] is Mus musculus. The assay is described as follows: Number of survivors of DBA2 mice on 30th day after inoculation with L1210 leukemia cell line intravenously at a dose of 12.5 mg/kg/day; 0/10. To be noted: route intravenous.
For assay [14], the system named is Mus musculus. The assay is described as follows: Number of survivors on 30th day at dose 5 mg/kg/day in 10 mice implanted with P388 leukemia cell line.
Assay [15] has as its system Mus musculus. The assay is described as follows: Number of survivors on 60th day at dose 10 mg/kg/day in 10 mice implanted with P388 leukemia cell line.
Assay [16] has as its system Mus musculus. The assay is described as follows: Number of survivors on 30th day at dose 12.5 mg/kg/day in 10 mice implanted with P388 leukemia cell line.
The test system of assay [17] is Mus musculus. The assay is described as follows: Number of survivors on 30th day at dose 10 mg/kg/day in 10 mice implanted with P388 leukemia cell line.
For assay [18], the system named is Mus musculus. The assay is described as follows: Number of survivors on 30th day at dose 15 mg/kg/day in 10 mice implanted with P388 leukemia cell line.
The test system of assay [19] is Mus musculus. The experiment in a line: Number of survivors on 60th day at dose 15 mg/kg/day in 10 mice implanted with P388 leukemia cell line; 0/10.
For assay [20], the system named is Mus musculus. The assay is described as follows: Number of survivors on 60th day at dose 20 mg/kg/day in 10 mice implanted with P388 leukemia cell line; 0/10.
The subject of assay [21] is Mus musculus. The assay is described as follows: Percent increase in life span at dose 20 mg/kg/day in 10 mice implanted with P388 leukemia cell line. Summed up:
as §1

Assay [22] deals with Mus musculus. The assay is described as follows: Number of survivors on 60th day at dose 50 mg/kg/day in 10 mice implanted with P388 leukemia cell line; 0/10.
The subject of assay [23] is Mus musculus. The experiment in a line: Percent increase in life span at dose 30 mg/kg/day in 10 mice implanted with P388 leukemia cell line. Summed up:
as §1

The test system of assay [24] is Mus musculus. The assay is described as follows: Percent increase in life span at dose 40 mg/kg/day in 10 mice implanted with P388 leukemia cell line. Summed up:
as §1

The subject of assay [25] is Mus musculus. The experiment in a line: Number of survivors on 60th day at dose 30 mg/kg/day in 10 mice implanted with P388 leukemia cell line; 0/10.
For assay [26], the system named is Mus musculus. The experiment in a line: Number of survivors on 60th day at dose 40 mg/kg/day in 10 mice implanted with P388 leukemia cell line; 0/10.
Assay [27] concerns Mus musculus. The experiment in a line: Number of survivors on 60th day at dose 5 mg/kg/day in 10 mice implanted with P388 leukemia cell line; 0/10.
Assay [28] has as its system Mus musculus. The experiment in a line: Number of survivors on 30th day at dose 20 mg/kg/day in 10 mice implanted with P388 leukemia cell line; 0/10.
Assay [29] relates to Mus musculus. The assay is described as follows: Number of survivors on 30th day at dose 30 mg/kg/day in 10 mice implanted with P388 leukemia cell line; 0/10.
Assay [30] has as its system Mus musculus. The experiment in a line: Number of survivors on 30th day at dose 40 mg/kg/day in 10 mice implanted with P388 leukemia cell line; 0/10.
The test system of assay [31] is Mus musculus. The experiment in a line: Number of survivors on 30th day at dose 5 mg/kg/day in 10 mice implanted with P388 leukemia cell line; 0/10.
Assay [32] concerns Mus musculus. The assay is described as follows: Number of survivors on 30th day at dose 50 mg/kg/day in 10 mice implanted with P388 leukemia cell line; 0/10.
In assay [33] the test system is Mus musculus. The assay is described as follows: Number of survivors on 30th day at dose 15 mg/kg/day in 10 mice implanted with P388 leukemia cell line; 0/10.
The test system of assay [34] is Mus musculus. The assay is described as follows: Percent increase in life span at dose 50 mg/kg/day in 10 mice implanted with P388 leukemia cell line. In short, it runs like this:
as §1

For the compound `CCOC(=O)[C@H](C)NC(=O)[C@@]1(O)[C@H](O)[C@]2(CC)C=CCN3CC[C@@]4(c5cc([C@@]6(C(=O)OC)C[C@H]7C[N@](CCc8c6[nH]c6ccccc86)C[C@](O)(CC)C7)c(OC)cc5N(C)[C@@]14C)[C@@H]32`, the ILS at 10 mg/kg/day in the assay with Mus musculus [1] worked out at 36.8%. In addition, the Survivors came out at 1 in the assay with Mus musculus [2]; 0 in the assay with Mus musculus [3]; 1 in the assay with Mus musculus [4]; 0 in the assay on Mus musculus [10]; 2 in the assay on Mus musculus [11]; 0 in the assay on Mus musculus [12]. The Survivors with Mus musculus [13] is on record as 0; with Mus musculus [14] it was 0; with Mus musculus [15], 2; in the assay on Mus musculus [16] it was 1; in the assay on Mus musculus [17] it was 2; with Mus musculus [18] it was 0. The ILS at 12.5 mg/kg/day was 46% with Mus musculus [5] and 50% in the assay on Mus musculus [9]. The ILS at 15 mg/kg/day in the assay with Mus musculus [6] came to 39%. In the assay with Mus musculus [7], this compound came in with an ILS at 25 mg/kg/day of 63.8%. The compound also gave an ILS at 5 mg/kg/day in the assay with Mus musculus [8] of 27.6%.

Turning to `CC[C@]1(O)C[C@@H]2C[N@](CCc3c([nH]c4ccccc34)[C@@](C(=O)OC)(c3cc4c(cc3OC)N(C)[C@@]3(C)[C@@](O)(C(=O)N[C@@H](CC(C)C)C(N)=O)[C@H](O)[C@]5(CC)C=CCN6CC[C@]43[C@@H]65)C2)C1`, the Survivors in the assay on Mus musculus [19], with Mus musculus [20], in the assay with Mus musculus [22], in the assay with Mus musculus [25], with Mus musculus [26] and in the assay on Mus musculus [27] was 0 throughout. The Survivors in the assay with Mus musculus [28], with Mus musculus [29], with Mus musculus [30], with Mus musculus [31], with Mus musculus [32] and in the assay on Mus musculus [33] was 0 throughout. This compound displayed an ILS at 15 mg/kg/day in the assay with Mus musculus [6] of 8.7%. Moreover, the ILS at 20 mg/kg/day with Mus musculus [21] is 1.7%. Further, in the assay on Mus musculus [23], the ILS at 30 mg/kg/day turned out to be 1.7%. This compound gave an increase in lifespan (ILS) at 40 mg/kg/day in the assay on Mus musculus [24] of 19%. The compound also returned an ILS at 5 mg/kg/day in the assay on Mus musculus [8] of 1.7%. The compound also had an ILS at 50 mg/kg/day with Mus musculus [34] of 15.5%.

The term ILS denotes the gain in survival time of treated over control animals, in per cent.
